Data reported in ChEMBL document CHEMBL4251573, “Synthesis and biological evaluation of N-substituted 3-oxo-1,2,3,4-tetrahydro-quinoxaline-6-carboxylic acid derivatives as tubulin polymerization inhibitors” (Eur J Med Chem, 2018).
Calls of active or inactive are those of the source. The rule behind the calls is not given here.

Assays:
HeLa = assay: Antiproliferative activity against human HeLa cells after 72 hrs by MTT assay; type: functional, cell-based
Outline: (§1)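 HeLa and SMMC-7721 cells in log phase were seeded at 4000-6000 cells/well. After 24 h, quadruplicate wells were treated with a series of concentrations for 72 h. DMSO stocks were 5 mmol/L, with final DMSO below 0.1%. MTT (10 mg/mL in PBS) was added for 4 h, medium replaced with DMSO, and OD read at 490 nm. IC50 came from at least five concentrations; mean and SD of at least three independent experiments.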

SMMC-7721 = assay: Antiproliferative activity against human SMMC7721 cells after 72 hrs by MTT assay; type: functional, cell-based; details: SMMC-7721, 72 h; outline: as §1
K562 = assay: Antiproliferative activity against human K562 cells after 72 hrs by MTT assay; type: functional, cell-based; details: K562, 72 h
Outline: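 K562 cells were grown in RPMI 1640 with 10% FBS at 37 °C in 5% CO2, then seeded at 4000-6000 cells/well. Quadruplicate wells were exposed to drug for 72 h, with final DMSO below 0.1%. After 4 h with MTT, solubilizer (10% SDS, 5% isobutyl alcohol, 0.01 M HCl) was added for 12 h, then OD read at 490 nm. IC50 came from at least five concentrations; mean and SD of at least three experiments.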

Tubulin (Homo sapiens) = Tubulin (Homo sapiens) (UniProt P68371+Q9H4B7+P0DPH7+P68366+Q13509+Q71U36+P04350+Q3ZCM7+P07437+P68363+Q9BQE3+Q6PEY2+Q13885+Q9BVA1+Q9BUF5); assay: Inhibition of tubulin (unknown origin) polymerization at 20 uM after 40 mins by fluorescence assay; type: protein-complex assay
Outline: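 Polymerization was run with a fluorescence kit. Compound, in duplicate, was warmed 1 min at 37 °C before adding cold tubulin mix (2 mg/mL tubulin, 80 mM PIPES pH 6.9, 2.0 mM MgCl2, 0.5 mM EGTA, 1.0 mM GTP, 15% glycerol). Fluorescence was read at ex 360/em 450 nm every minute for 1 h at 37 °C and scored at 40 min against 0.1% DMSO vehicle.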

Sus scrofa = species on record: Sus scrofa; assay: Competitive binding affinity to porcine brain tubulin at 0.1 to 10 uM preincubated for 1 hr followed by colchicine addition measured after 1 hr by fluorescence assay
Outline: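 Tubulin (4 μM) in 80 mM PIPES pH 6.9, 2 mM MgCl2 and 0.5 mM EGTA was preincubated 1 h at 37 °C with 0.1, 1, 5 or 10 μM test agent, with DMSO as control. Colchicine (10 μM) was then added for another 1 h at 37 °C. Tubulin-colchicine fluorescence was read at ex 340/em 435 nm and normalized to DMSO; at least three replicates, mean ± SD.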

Row | SMILES | IC50 (HeLa) [µM] | IC50 (SMMC-7721) [µM] | IC50 (K562) [µM] | inhibition (Tubulin (Homo sapiens)) | Activity (Sus scrofa)
1 | COC(=O)c1ccc2c(c1)NC(=O)CN2Cc1cc(OC)c(OC)c(OC)c1 | 2.76 | 2.69 | 3.42 | Active | 
2 | COc1cc(C(=O)N2CC(=O)Nc3cc(C(=O)Nc4ccccc4)ccc32)cc(OC)c1OC | 26.4 | 37.9 | > 50 |  | 
3 | COC(=O)c1ccc2c(c1)NC(=O)CN2Cc1ccc(OC)c(OC)c1 | 38.1 | 33.2 | 43.6 |  | 
4 | CC(=O)O[C@H]1C(=O)[C@@]2(C)[C@H]([C@H](OC(=O)c3ccccc3)[C@]3(O)C[C@H](OC(=O)[C@H](O)[C@@H](NC(=O)c4ccccc4)c4ccccc4)C(C)=C1C3(C)C)[C@]1(OC(C)=O)CO[C@@H]1C[C@@H]2O |  |  |  |  | inactive
5 | COc1ccc(C(=O)N2CC(=O)Nc3cc(C(=O)Nc4ccccc4)ccc32)cc1OC | 24.9 | 34.4 | 42.9 |  | 
6 | CCCCNC(=O)c1ccc2c(c1)NC(=O)CN2Cc1cc(OC)c(OC)c(OC)c1 | 37.5 | 39.7 | 43 |  | 
7 | COC(=O)c1ccc2c(c1)NC(=O)CN2C(=O)c1ccc(F)cc1 | 15.9 | 7.69 | 9.8 |  | 
8 | COC(=O)c1ccc2c(c1)NC(=O)CN2Cc1ccc(OC)cc1 | 16.4 | 12.5 | 43.2 |  | 
9 | CCCCNC(=O)c1ccc2c(c1)NC(=O)CN2C(=O)c1cc(OC)c(OC)c(OC)c1 | > 50 | 43.1 | > 50 |  | 
10 | COc1cc(CN2CC(=O)Nc3cc(C(=O)O)ccc32)cc(OC)c1OC | 32.2 | 39 | 35.9 |  | 
11 | CCCCNC(=O)c1ccc2c(c1)NC(=O)CN2C(=O)c1ccc(OC)c(OC)c1 | > 50 | > 50 | > 50 |  | 
12 | COC(=O)c1ccc2c(c1)NC(=O)CN2C(=O)c1ccc(OC)c(OC)c1 | 1.42 | 1.32 | 3 | Active | 
13 | COc1cc(C(=O)N2CC(=O)Nc3cc(C(=O)NC4CCCCC4)ccc32)cc(OC)c1OC | > 50 | 40.6 | > 50 |  | 
14 | COC(=O)c1ccc2c(c1)NC(=O)CN2C(=O)Cc1cc(OC)c(OC)c(OC)c1 | 39.4 | 9.1 | 45.3 |  | 
15 | COc1cc(C(=O)N2CC(=O)Nc3cc(C(=O)N4CCOCC4)ccc32)cc(OC)c1OC | > 50 | 39.2 | > 50 |  | 
16 | COc1cc(CN2CC(=O)Nc3cc(C(=O)NC4CCCCC4)ccc32)cc(OC)c1OC | 41.8 | 28 | 42.6 |  | 
17 | COc1ccc(/C=C\c2cc(OC)c(OC)c(OC)c2)cc1O [COMBRETASTATIN A4] |  | 0.0038 | 0.013 |  | 
18 | COc1ccc(C(=O)N2CC(=O)Nc3cc(C(=O)N4CCOCC4)ccc32)cc1OC | 34.9 | 34.9 | > 50 |  | 
19 | COc1cccc2c1C(=O)c1c(O)c3c(c(O)c1C2=O)C[C@@](O)(C(=O)CO)C[C@@H]3O[C@H]1C[C@H](N)[C@H](O)[C@H](C)O1 [DOXORUBICIN] |  | 1.59 | 0.89 |  | 
20 | COC(=O)c1ccc2c(c1)NC(=O)CN2C(=O)c1ccc(OC)cc1 | 8.28 | 5.4 | 7.72 |  | 
